{"source": "paper PMC5600458", "about": "(Biochemistry and Biophysics Reports, 2016)", "key": {"[1]": {"assay": "13C NMR of stability / Schiff base formation by the free glyoxal inhibitor", "type": "physicochemical"}, "trypsin [2]": {"target": "T1, trypsin (Bos taurus, UniProt P00760)", "T1 sequence (P00760 24-246)": "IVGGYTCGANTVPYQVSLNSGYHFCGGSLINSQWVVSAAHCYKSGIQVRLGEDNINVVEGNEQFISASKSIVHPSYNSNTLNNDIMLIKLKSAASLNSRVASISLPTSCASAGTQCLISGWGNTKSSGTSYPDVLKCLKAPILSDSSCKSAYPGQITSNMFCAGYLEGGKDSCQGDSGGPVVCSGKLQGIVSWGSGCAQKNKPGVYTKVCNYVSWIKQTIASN", "type": "biochemical", "conditions": "pH 7.2", "summary_of_the_method": "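Trypsin (78% active by p-nitrophenyl p-guanidobenzoate titration) hydrolysing α-N-benzoyl-L-arginine-p-nitroanilide at 25 °C, [S0] ≪ KM, in 0.1 M buffers (potassium phosphate at pH 7.2; sodium acetate at pH 5.0). At pH 7.2: 88.0 μM substrate, 0.17 μM trypsin, 3.3% DMSO. Inhibitor was added last. Initial rates were taken within 0.5–1 min and fitted to d[P]/dt = vo·Ki/([I]+Ki), ≥3 determinations. Effective molarity = KHK(obs)/KH1.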"}, "[3]": {"assay": "Hydration constants by quantitative 13C NMR", "type": "physicochemical", "conditions": "pH 3.0, 13C NMR"}, "trypsin [4]": {"target": "T1, trypsin", "assay": "13C NMR of trypsin catalysed breakdown of bound glyoxal inhibitor", "type": "biochemical", "conditions": "pH 7.2, in the presence of trypsin"}}, "data": [{"smiles": "NCCCC[C@H](NC(=O)OCc1ccccc1)[13C](=O)C=O", "note": "[Z-Lys-^13COCHO]", "values": [{"measurement": "Half life of Schiff base formation allowing for pH 7.0 instead of 7.2", "setting": "[1]; corrected to pH 7.2", "value": 14.5, "unit": "h"}, {"measurement": "Half life of Schiff base formation", "setting": "[1]; pH 7.0", "value": 23.0, "unit": "h"}, {"measurement": "1st order rate constant of Schiff base formation", "setting": "[1]; pH 7.0, 25 °C, 20 mM potassium phosphate buffer", "value": "0.030±0.004", "unit": "h^−^1"}]}, {"smiles": "NC(N)=NCCC[C@H](NC(=O)OCc1ccccc1)C(=O)O", "note": "[Z-Arg-COOH]", "values": [{"measurement": "Tighter binding than Z-Lys-COOH", "setting": "trypsin [2]", "value": "~ 2 fold"}]}, {"smiles": "NCCCC[C@H](NC(=O)OCc1ccccc1)C(=O)[13CH]=O", "note": "[Z-Lys-CO^13CHO]", "values": [{"measurement": "Stability of NMR signals", "setting": "[1]; pH 3.0, 64 h at 25 °C", "value": "no change in the intensity of the NMR signals"}, {"measurement": "t1/2 of decrease of inhibitor signals on storage", "setting": "[1]; pH 3, storage ~1 year", "value": "1850 ± 228", "unit": "h"}, {"measurement": "Half life of Schiff base formation", "setting": "[1]; pH 7.2, 25 °C", "value": 11.2, "unit": "h"}, {"measurement": "1st order rate constant of Schiff base formation", "setting": "[1]; pH 7.2, 25 °C, 20 mM potassium phosphate buffer", "value": "0.062 ± 0.016", "unit": "h⁻¹"}, {"measurement": "Half life of Schiff base formation", "setting": "[1]; pH 10.4", "value": 0.15, "unit": "h"}, {"measurement": "1st order rate constant of Schiff base formation", "setting": "[1]; pH 10.4, 20 mM sodium bicarbonate buffer", "value": "4.7 ± 0.7", "unit": "h⁻¹"}, {"measurement": "KH1obs, glyoxal aldehyde carbon", "setting": "[3]", "value": "97±7"}, {"measurement": "t1/2 of conversion of trypsin-bound inhibitor to α-hydroxycarboxylic acid", "setting": "trypsin [4]", "value": 2.9, "unit": "h"}]}]}
